ChEMBL document CHEMBL1833923, “Effects of linker elongation in a series of N-(2-benzofuranylmethyl)-N'-(methoxyphenylalkyl)piperazine σ₁ receptor ligands” (Bioorg Med Chem Lett, 2011)

Assays:
[1] = Displacement of [3H]DTG from sigma 2 receptor in rat PC12 cells after 2 hrs by liquid scintillation counting; assay type: cell-based; conditions: pc-12
Procedure, shortened: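 σ2 affinity by competition with [³H]DTG in a PC12 cell preparation, following a modified Kovacs and Larson protocol. Ki determinations were run by the NIMH PDSP. Values are mean ± SEM of triplicate assays.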

[2] = target: Sigma non-opioid intracellular receptor 1 (Rattus norvegicus, UniProt Q9R0C9); test: Displacement of [3H](+)-pentazocine from sigma 1 receptor in rat brain homogenate after 2.5 hrs by liquid scintillation counting; assay type: tissue-based
Chain of Sigma non-opioid intracellular receptor 1 (Q9R0C9 whole entry): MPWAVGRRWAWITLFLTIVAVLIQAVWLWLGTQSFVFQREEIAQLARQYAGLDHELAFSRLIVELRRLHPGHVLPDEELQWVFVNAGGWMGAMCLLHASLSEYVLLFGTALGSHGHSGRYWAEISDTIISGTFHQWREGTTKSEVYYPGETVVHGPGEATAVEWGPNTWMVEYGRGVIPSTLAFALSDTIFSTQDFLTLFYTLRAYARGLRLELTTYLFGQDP
Procedure, shortened: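 σ1 affinity by competition with [³H](+)-pentazocine in rat brain homogenate, following a modification of the Kovacs and Larson protocol. Ki determinations were run by the NIMH Psychoactive Drug Screening Program. Values are mean ± SEM from triplicate assays.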

[3] = tested on: PC-12; test: Selectivity ratio of Ki for sigma 2 receptor in rat PC12 cells to Ki for sigma 1 receptor in rat brain homogenates; assay type: cell-based
Procedure, shortened: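 Competition binding, done by the NIMH Psychoactive Drug Screening Program. σ1 Ki came from displacement of [³H](+)-pentazocine in rat brain homogenate, and σ2 Ki from displacement of [³H]DTG in a PC12 cell preparation. Ki values were mean with SEM from triplicate assays. The ratio is σ2 Ki divided by σ1 Ki.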

[4] = target: T1, D(2) dopamine receptor (Homo sapiens, UniProt P14416); test: Displacement of [3H]N-methylspiperone from D2 after 1.5 hrs by liquid scintillation counting
T1 sequence (P14416 whole entry): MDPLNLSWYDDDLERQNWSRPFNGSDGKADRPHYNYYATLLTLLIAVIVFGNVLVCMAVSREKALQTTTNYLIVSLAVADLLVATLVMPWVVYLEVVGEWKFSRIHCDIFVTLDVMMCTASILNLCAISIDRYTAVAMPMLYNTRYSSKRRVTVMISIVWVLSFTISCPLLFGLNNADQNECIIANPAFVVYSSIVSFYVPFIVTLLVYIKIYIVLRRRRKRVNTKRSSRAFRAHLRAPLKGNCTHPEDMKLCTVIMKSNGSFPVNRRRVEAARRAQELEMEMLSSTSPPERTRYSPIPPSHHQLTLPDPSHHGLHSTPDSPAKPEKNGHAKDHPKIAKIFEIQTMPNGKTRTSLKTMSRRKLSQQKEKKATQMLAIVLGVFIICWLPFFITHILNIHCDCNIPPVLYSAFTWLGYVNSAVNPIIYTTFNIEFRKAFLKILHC

[5] = target: 5-hydroxytryptamine receptor 2B (Homo sapiens, UniProt P41595); test: Displacement of [3H]LSD from 5-HT2B after 1.5 hrs by liquid scintillation counting
Chain of 5-hydroxytryptamine receptor 2B (P41595 whole entry): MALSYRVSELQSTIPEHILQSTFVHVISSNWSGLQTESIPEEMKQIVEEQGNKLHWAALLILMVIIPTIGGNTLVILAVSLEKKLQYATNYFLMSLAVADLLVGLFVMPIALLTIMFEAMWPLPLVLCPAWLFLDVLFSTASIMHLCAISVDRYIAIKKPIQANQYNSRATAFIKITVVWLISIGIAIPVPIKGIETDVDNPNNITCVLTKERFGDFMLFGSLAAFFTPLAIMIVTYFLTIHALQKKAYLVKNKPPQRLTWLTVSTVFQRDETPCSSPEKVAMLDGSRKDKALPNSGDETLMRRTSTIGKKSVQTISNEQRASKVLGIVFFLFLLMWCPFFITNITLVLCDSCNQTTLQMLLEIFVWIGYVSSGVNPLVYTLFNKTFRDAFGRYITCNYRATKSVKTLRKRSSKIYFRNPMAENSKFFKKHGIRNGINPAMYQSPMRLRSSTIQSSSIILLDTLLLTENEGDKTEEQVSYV

[6] = Displacement of [3H]MK801 from PCP binding site of NMDA receptor at 10 uM after 1.5 hrs by liquid scintillation counting
[7] = target: T1, D(2) dopamine receptor; test: Displacement of [3H]N-methylspiperone from D2 at 10 uM after 1.5 hrs by liquid scintillation counting

SMILES	Ki [2] [nM]	Ki [4] [nM]	Ki [5] [nM]	inhibition [6] [%]	inhibition [7] [%]	Ki [1] [nM]	Ratio Ki [3]
c1ccc(CCCN2CCN(Cc3cc4ccccc4o3)CC2)cc1	5.7	1020	147	< 50	–	18	3
c1ccc(CCCCN2CCN(Cc3cc4ccccc4o3)CC2)cc1	4.2	89	275	< 50	–	18	4
COc1cccc(CCN2CCN(Cc3cc4ccccc4o3)CC2)c1	13	–	290	< 50	< 50	14	1
COc1cccc(CCCCN2CCN(Cc3cc4ccccc4o3)CC2)c1	7.6	484	343	< 50	–	211	28
c1ccc(CCN2CCN(Cc3cc4ccccc4o3)CC2)cc1	7.3	–	310	< 50	< 50	131	18
COc1ccccc1CCN1CCN(Cc2cc3ccccc3o2)CC1	17	1650	120	< 50	–	81	5

Continued, in another order:

Ki [2] [nM]	Ki [4] [nM]	Ki [5] [nM]	inhibition [6] [%]	inhibition [7] [%]	SMILES	Ki [1] [nM]	Ratio Ki [3]
3.1	> 10000	155	< 50	< 50	COc1ccc(CCCN2CCN(Cc3cc4ccccc4o3)CC2)cc1	138	45
5.7	556	243	< 50	–	COc1cccc(CCCN2CCN(Cc3cc4ccccc4o3)CC2)c1	40	7
9.4	–	463	< 50	< 50	COc1ccc(CCN2CCN(Cc3cc4ccccc4o3)CC2)cc1	101	11
8.3	5870	628	< 50	–	COc1ccccc1CCCN1CCN(Cc2cc3ccccc3o2)CC1	53	6
13	5790	352	< 50	–	COc1ccc(CCCCN2CCN(Cc3cc4ccccc4o3)CC2)cc1	87	7
16	432	332	< 50	–	COc1ccccc1CCCCN1CCN(Cc2cc3ccccc3o2)CC1	130	8
